# Reference: ChEMBL document CHEMBL1133641, “A new class of potential chloroquine-resistance reversal agents for Plasmodia: syntheses and biological evaluation of 1-(3'-diethylaminopropyl)-3-(substituted phenylmethylene)pyrrolidines” (2000)
# Active and inactive are the calls of the source. The calls are words filed in the database; no cut-off is given here.
# How the values were obtained:
# [1] = target: T1, Glutathione S-transferase (Plasmodium yoelii yoelii) (UniProt Q7REH6); experiment: Inhibition of Glutathione S-transferase in Plasmodium yoelii nigeriensis isolated from infected mice (Mus musculus) (oral); type: functional; details: concentration not given here
# T1 sequence (whole entry): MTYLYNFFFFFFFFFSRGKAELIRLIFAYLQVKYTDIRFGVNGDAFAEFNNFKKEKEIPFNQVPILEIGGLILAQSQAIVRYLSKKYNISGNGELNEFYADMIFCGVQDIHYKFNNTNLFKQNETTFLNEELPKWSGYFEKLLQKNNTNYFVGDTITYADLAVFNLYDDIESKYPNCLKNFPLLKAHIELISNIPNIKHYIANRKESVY
# Summary of the method: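 Mice infected with P. yoelii nigeriensis were dosed orally at 15 mg/kg body wt for 5 days. Parasites were then isolated from blood by density-gradient centrifugation and saponin lysis. Glutathione-S-transferase (and heme oxygenase) activity is given as % inhibition.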
# [2] = test system: Plasmodium yoelii nigeriensis; experiment: In Vitro inhibition of Heme Oxygenase in Cell-free parasite Plasmodium yoelii at concentration 10 uM;NI denotes nil inhibition; type: functional
# Summary of the method: (§1)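 Heme oxygenase activity was measured as bilirubin formation in a post-mitochondrial fraction. The parasite enzyme came from cell-free P. yoelii, isolated from infected blood by density gradient centrifugation and saponin lysis. The host enzyme came from infected liver. Compounds were tested at 10–100 µM and preincubated for 10 min before the reaction was started.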
# [3] = test system: Plasmodium yoelii nigeriensis; experiment: In Vitro inhibition of Heme Oxygenase in Cell-free parasite Plasmodium yoelii at concentration 50 uM; type: functional; summary of the method: as §1
# [4] = test system: Plasmodium yoelii nigeriensis; experiment: Inhibition of heme oxygenase in Plasmodium yoelii nigeriensis isolated from infected mice (Mus musculus) (oral); type: functional
# Summary of the method: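 Swiss albino mice carried P. yoelii nigeriensis tolerant to CQ up to 120 mg/kg. They received compound orally at 15 mg/kg body wt for 5 days. Parasites were then isolated from blood by density gradient centrifugation and saponin lysis, and enzyme inhibition was measured as percent inhibition.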
# Plasmodium yoelii [5] = experiment: Evaluated for the Heme oxygenase in chloroquine-resistant Plasmodium yoelii which is treated with 15 mg/kg body weight of compound for 10 days;NA denotes no activity; type: functional, organism-based; design: dose 15 mg/kg
# Mus musculus [6] = species: Mus musculus; experiment: In Vitro inhibition of Heme Oxygenase in Plasmodium yoelii (host) at concentration 100 uM; type: functional
# Summary of the method: (§2)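 In vitro heme oxygenase, cell-free: post-mitochondrial fractions of P. yoelii parasites and of infected host liver. Test compounds at 10-100 µM were preincubated 10 min in the assay system before the enzyme reaction started. Activity was followed as bilirubin formation and expressed as % inhibition.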
# Mus musculus [7] = species: Mus musculus; experiment: In Vitro inhibition of Heme Oxygenase in Plasmodium yoelii (host) at concentration 50 uM; type: functional; summary of the method: as §2
# [8] = test system: Plasmodium yoelii nigeriensis; experiment: In Vitro inhibition of Heme Oxygenase in Cell-free parasite Plasmodium yoelii at concentration 10 uM; type: functional; summary of the method: as §1
# Plasmodium berghei [9] = experiment: Evaluated for the Heme oxygenase (Values are mean +/- SD of 4 separate observations. Specific activity in nmol/h/mg protein) in chloroquine-resistant Plasmodium berghei; type: functional
# Summary of the method: (§3)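 Mastomys carrying CQ-resistant P. berghei were dosed orally at 15 mg/kg for 10 days. Untreated CQ-resistant and CQ-sensitive parasites served as reference samples. Parasites were isolated by density-gradient centrifugation and saponin lysis. Heme oxygenase was followed as bilirubin formation in the post-mitochondrial fraction and expressed as nmol/h/mg protein.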
# Plasmodium berghei [10] = experiment: Evaluated for the Heme oxygenase (Values are mean +/- SD of 4 separate observations. Specific activity in nmol/h/mg protein) in chloroquine-sensitive Plasmodium berghei; type: functional; summary of the method: as §3
# Plasmodium berghei [11] = experiment: Evaluated for the Heme oxygenase (Values are mean +/- SD of 4 separate observations. Specific activity in nmol/h/mg protein) in chloroquine-resistant Plasmodium berghei which is treated with 15 mg/kg body weight of compound for 10 days; NA denotes no activity; type: functional, organism-based; design: dose 15 mg/kg; summary of the method: as §3
# Plasmodium yoelii [12] = experiment: Evaluated for the Heme oxygenase in chloroquine-resistant Plasmodium yoelii; type: functional
# [13] = test system: Plasmodium yoelii nigeriensis; experiment: In Vitro inhibition of Heme Oxygenase in Cell-free parasite Plasmodium yoelii at concentration 100 uM; type: functional; summary of the method: as §1
# Plasmodium yoelii [14] = experiment: In vivo antimalarial activity as survivors after 1 month in chloroquine-resistant Plasmodium yoelii nigeriensis infected Swiss Albino mice (Mus musculus) at 15 mg/kg combined with 10 mg/kg chloroquine; type: functional
# Plasmodium berghei [15] = experiment: In vivo antimalarial activity as parasitemia at day 10 in chloroquine-resistant Plasmodium berghei infected Mastomys coucha at 10 mg/kg; range 15-17%; type: functional
# Plasmodium berghei [16] = experiment: In vivo antimalarial activity as parasitemia at day 10 in chloroquine-resistant Plasmodium berghei infected Mastomys coucha at 15 mg/kg; range 20-22%; type: functional
# Plasmodium berghei [17] = experiment: In vivo antimalarial activity as parasitemia at day 10 in chloroquine-resistant Plasmodium berghei infected Mastomys coucha; range 20-22%; type: functional
# Plasmodium yoelii [18] = experiment: In vivo parasitaemia at day 17 in chloroquine-resistant Plasmodium yoelii nigeriensis infected Swiss Albino mice (Mus musculus); Not active; type: functional, organism-based
# Plasmodium yoelii [19] = experiment: In vivo resistance reversal agent in chloroquine-resistant Plasmodium yoelii nigerienses infected Swiss Albino mice (Mus musculus). Parasitemia observed on day 6-10 of treatment in Group III NI denotes nil inhibition; type: functional, organism-based
# Plasmodium yoelii [20] = experiment: (§4) In vivo antimalarial activity as parasitemia at day 17 in chloroquine-resistant Plasmodium yoelii nigerienses infected Swiss Albino mice (Mus musculus) treated at day 10; No survivors; type: functional, organism-based
# Plasmodium yoelii [21] = experiment: as §4; type: functional, organism-based; remark: listed apart in the source
# Plasmodium yoelii [22] = experiment: In vivo antimalarial activity as parasitemia at day 6 in chloroquine-resistant Plasmodium yoelii nigerienses infected Swiss Albino mice (Mus musculus); range 70-80%; type: functional
# Plasmodium yoelii [23] = experiment: In vivo antimalarial activity as parasitemia at days 6-10 in chloroquine-resistant Plasmodium yoelii nigerienses infected Swiss Albino mice (Mus musculus); range 70-80%; type: functional
# Plasmodium yoelii [24] = experiment: In vivo antimalarial activity as pretreatment parasitaemia in chloroquine-resistant Plasmodium yoelii nigeriensis infected Swiss Albino mice (Mus musculus); range 1-2%; type: functional
# Plasmodium yoelii [25] = experiment: (§5) In vivo antimalarial activity as pretreatment parasitemia in chloroquine-resistant Plasmodium yoelii nigerienses infected Swiss Albino mice (Mus musculus); range 1-2%; type: functional
# Plasmodium yoelii [26] = experiment: as §5; type: functional; remark: listed apart in the source
# Plasmodium yoelii [27] = experiment: In vivo resistance reversal in chloroquine-resistant Plasmodium yoelii nigeriensis infected Swiss Albino mice (Mus musculus); range is 1-2%; type: functional
# Plasmodium yoelii [28] = experiment: In vivo resistance reversal agent in chloroquine-resistant Plasmodium yoelii nigerienses infected Swiss Albino mice (Mus musculus). Parasitemia observed on day 6-10 of treatment in Group IV;range is 80-70%; type: functional
# Plasmodium yoelii [29] = experiment: In vivo antimalarial activity as MST of 1 week in chloroquine-resistant Plasmodium yoelii nigeriensis infected Swiss Albino mice (Mus musculus) at 15 mg/kg; type: functional
# Plasmodium yoelii [30] = experiment: In vivo antimalarial activity as MST of 1 week in chloroquine-resistant Plasmodium yoelii nigerienses infected Swiss Albino mice (Mus musculus) at 10 mg/kg chloroquine; type: functional
# Plasmodium yoelii [31] = experiment: In vivo resistance reversal (control MST = 1 week) in chloroquine-resistant Plasmodium yoelii nigerienses infected Swiss Albino mice (Mus musculus); type: functional
# Plasmodium berghei [32] = experiment: In vivo resistance reversal at day 10 against chloroquine-resistant Plasmodium berghei infected Mastomys coucha at 10 mg/kg; range 20-22; type: functional
# Plasmodium berghei [33] = experiment: In vivo resistance reversal at day 10 in chloroquine-resistant Plasmodium berghei infected Mastomys coucha at 10 mg/kg; range 20-22; type: functional
# Plasmodium berghei [34] = experiment: In vivo resistance reversal at day 10 in chloroquine-resistant Plasmodium berghei infected Mastomys coucha at 10 mg/kg; range 20-22%; type: functional
# Plasmodium berghei [35] = experiment: In vivo antimalarial activity as parasitemia at day 17 in-chloroquine-resistant Plasmodium berghei infected Mastomys coucha treated to day 10; No inhibition; type: functional, organism-based
# Plasmodium berghei [36] = experiment: In vivo antimalarial activity as parasitaemia at day 17 in chloroquine-resistant Plasmodium berghei infected Mastomys coucha treated to day 10; range >25-30%; type: functional
# Plasmodium berghei [37] = experiment: In vivo antimalarial activity as parasitaemia at day 17 in chloroquine-resistant Plasmodium berghei infected Mastomys coucha treated to day 10; range 25-30%; type: functional
# Plasmodium berghei [38] = experiment: In vivo antimalarial activity as parasitemia at day 17 in chloroquine-resistant Plasmodium berghei infected Mastomys coucha treated to day 10; range 25-30%; type: functional
# Plasmodium berghei [39] = experiment: (§6) In vivo pretreatment parasitemia in chloroquine-resistant Plasmodium berghei infected Mastomys coucha; range 4-5%; type: functional
# Plasmodium berghei [40] = experiment: as §6; type: functional; remark: listed apart in the source
# Plasmodium berghei [41] = experiment: as §6; type: functional; remark: listed apart in the source
# Plasmodium berghei [42] = experiment: as §6; type: functional; remark: listed apart in the source
# Plasmodium berghei [43] = experiment: Heme content in chloroquine-resistant Plasmodium berghei; type: functional
# Plasmodium berghei [44] = experiment: Heme content in chloroquine-resistant Plasmodium berghei at 15 mg/kg for 10 days; type: functional
# Plasmodium yoelii [45] = experiment: Heme content in chloroquine-resistant Plasmodium yoelii; type: functional
# Plasmodium yoelii [46] = experiment: Heme content after 10 days in chloroquine-resistant Plasmodium yoelii at 15 mg/kg; type: functional
# Plasmodium yoelii [47] = experiment: Heme content in chloroquine-sensitive Plasmodium yoelii; type: functional
# Plasmodium yoelii [48] = experiment: Evaluated for the Heme oxygenase in chloroquine-sensitive Plasmodium yoelii; type: functional
# Plasmodium berghei [49] = experiment: Heme content in chloroquine-sensitive Plasmodium berghei; type: functional
# [50] = test system: Plasmodium yoelii nigeriensis; experiment: Hemozoin formation in chloroquine-resistant Plasmodium yoelii
# [51] = test system: Plasmodium yoelii nigeriensis; experiment: Hemozoin formation in chloroquine-sensitive Plasmodium yoelii
# Plasmodium berghei [52] = experiment: Hemozoin formation in chloroquine-resistant Plasmodium berghei
# Plasmodium berghei [53] = experiment: Hemozoin formation in chloroquine-sensitive Plasmodium berghei
# [54] = test system: Plasmodium yoelii nigeriensis; experiment: Hemozoin formation in chloroquine-resistant Plasmodium yoelii at 15 mg/kg for 10 days
# Plasmodium berghei [55] = experiment: Hemozoin formation in chloroquine-resistant Plasmodium berghei at 15 mg/kg for 10 days
# Plasmodium berghei [56] = experiment: In vivo resistance reversal after 1 month in chloroquine-resistant Plasmodium berghei infected Mastomys coucha at 15 mg/kg on day 10; No inhibition
smiles,measurement,setting,value
CCN(CC)CCCN1CC/C(=C\c2ccc(OC)cc2)C1,inhibition,[1],99%
same,NI,[2],No inhibition
same,inhibition,[3],64%
same,Inhibition,[4],100%
same,NA,Plasmodium yoelii [5],inactive
same,inhibition,Mus musculus [6],31%
same,inhibition,Mus musculus [7],21%
same,inhibition,[8],48%
same,Mean,Plasmodium berghei [9],80.2 nM/h/mg
same,Mean,Plasmodium berghei [10],7.32 nM/h/mg
same,NA,Plasmodium berghei [11],inactive
same,Mean,Plasmodium yoelii [12],102 nM/h/mg
same,inhibition,[13],87%
same,Mean survival time,Plasmodium yoelii [14],> 1 month
same,Parasites,Plasmodium berghei [15],17%
same,Parasites,Plasmodium berghei [16],22%
same,Parasites,Plasmodium berghei [17],22%
same,NI,Plasmodium yoelii [18],No inhibition
same,NI,Plasmodium yoelii [19],No inhibition
same,NS,Plasmodium yoelii [20],No survivors
same,NS,Plasmodium yoelii [21],No survivors
same,Parasites,Plasmodium yoelii [22],80%
same,Parasites,Plasmodium yoelii [23],80%
same,Parasites,Plasmodium yoelii [24],2%
same,Parasites,Plasmodium yoelii [25],2%
same,Parasites,Plasmodium yoelii [26],2%
same,Parasites,Plasmodium yoelii [27],2%
same,Parasites,Plasmodium yoelii [28],80%
same,Mean survival time,Plasmodium yoelii [29],1
same,Mean survival time,Plasmodium yoelii [30],1
same,Mean survival time,Plasmodium yoelii [31],1
same,Mean survival time,Plasmodium berghei [32],22 days
same,Mean survival time,Plasmodium berghei [33],22 days
same,Mean survival time,Plasmodium berghei [34],22 days
same,NI,Plasmodium berghei [35],No inhibition
same,Parasites,Plasmodium berghei [36],>30%
same,Parasites,Plasmodium berghei [37],>30%
same,Parasites,Plasmodium berghei [38],>30%
same,Parasites,Plasmodium berghei [39],5%
same,Parasites,Plasmodium berghei [40],5%
same,Parasites,Plasmodium berghei [41],5%
same,Parasites,Plasmodium berghei [42],5%
same,Mean,Plasmodium berghei [43],60.3 pmol/mg
same,Mean,Plasmodium berghei [44],321 pmol/mg
same,Mean,Plasmodium yoelii [45],109 pmol/mg
same,Mean,Plasmodium yoelii [46],172 pmol/mg
same,Mean,Plasmodium yoelii [47],218 pmol/mg
same,Mean,Plasmodium yoelii [48],10.2 nM/h/mg
same,Mean,Plasmodium berghei [49],344 pmol/mg
same,Mean,[50],43.3 pmol/mg
same,Mean,[51],109 pmol/mg
same,Mean,Plasmodium berghei [52],51.4 pmol/mg
same,Mean,Plasmodium berghei [53],101 pmol/mg
same,Mean,[54],45.1 pmol/mg
same,Mean,Plasmodium berghei [55],71.1 pmol/mg
same,NI,Plasmodium berghei [56],No inhibition
